Assay results published in ChEMBL document CHEMBL3352487, “Synthesis, antibacterial activity, and biological evaluation of formyl hydroxyamino derivatives as novel potent peptide deformylase inhibitors against drug-resistant bacteria” (Eur J Med Chem, 2014).
Converted amounts (≈) assume the structure as drawn.

Legend:
Format in all cases: functional
Staphylococcus aureus [1] = assay: Antimicrobial activity against Staphylococcus aureus after 24 hrs by broth microdilution method
How it was run: (§1)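 Broth microdilution following NCCLS M7-A4; ATCC strains and clinical isolates from a provincial hospital.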

Staphylococcus aureus [2] = assay: Antimicrobial activity against methicillin-susceptible Staphylococcus aureus after 24 hrs by broth microdilution method; how it was run: as §1
Staphylococcus aureus [3] = assay: Antimicrobial activity against methicillin-resistant Staphylococcus aureus after 24 hrs by broth microdilution method
How it was run: (§2)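 Broth microdilution following NCCLS M7-A4, using ATCC strains and clinical isolates from a provincial hospital.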

[4] = tested on: Staphylococcus epidermidis; assay: Antimicrobial activity against methicillin-resistant Staphylococcus epidermidis after 24 hrs by broth microdilution method; how it was run: as §2
[5] = tested on: Staphylococcus epidermidis; assay: Antimicrobial activity against methicillin-susceptible Staphylococcus epidermidis after 24 hrs by broth microdilution method; how it was run: as §1
Enterococcus faecalis = assay: Antimicrobial activity against Enterococcus faecalis after 24 hrs by broth microdilution method; how it was run: as §1
Moraxella catarrhalis = assay: Antimicrobial activity against Moraxella catarrhalis after 24 hrs by broth microdilution method; how it was run: as §1
Streptococcus pneumoniae = assay: Antimicrobial activity against penicillin-resistant Streptococcus pneumoniae after 24 hrs by broth microdilution method; how it was run: as §2
[6] = tested on: Staphylococcus epidermidis; assay: Antimicrobial activity against Staphylococcus epidermidis after 24 hrs by broth microdilution method; how it was run: as §1
Escherichia coli [7] = assay: Antimicrobial activity against Escherichia coli isolate 1 after 24 hrs by broth microdilution method; conditions: isolate 1, 24 h; how it was run: as §1
Escherichia coli [8] = assay: Antimicrobial activity against Escherichia coli isolate 2 after 24 hrs by broth microdilution method; conditions: isolate 2, 24 h; how it was run: as §1

## CCCC[C@H](CN(O)C=O)C(=O)N1C[C@@H](C)C[C@H]1C(=O)Nc1ccc(F)c[n+]1[O-]
Staphylococcus aureus [1]
  MIC: 0.25 µg/mL (≈ 0.609 µM)
Staphylococcus aureus [2]
  MIC: 0.25 µg/mL (≈ 0.609 µM)
Staphylococcus aureus [3]
  MIC: 0.25 µg/mL (≈ 0.609 µM)
[4]
  MIC: 0.5 µg/mL (≈ 1.22 µM)
[5]
  MIC: 0.0625 µg/mL (≈ 0.152 µM)
Enterococcus faecalis
  MIC: 4 µg/mL (≈ 9.75 µM)
Moraxella catarrhalis
  MIC: 0.03 µg/mL (≈ 0.0731 µM)
Streptococcus pneumoniae
  MIC: 0.03 µg/mL (≈ 0.0731 µM)

## Cc1cnc(NC(=O)[C@@H]2C[C@H](F)CN2C(=O)[C@H](CC2CCCC2)CN(O)C=O)s1
Staphylococcus aureus [1]
  MIC: 1 µg/mL (≈ 2.34 µM)
Staphylococcus aureus [2]
  MIC: 0.5 µg/mL (≈ 1.17 µM)
Staphylococcus aureus [3]
  MIC: 0.5 µg/mL (≈ 1.17 µM)
[4]
  MIC: 1 µg/mL (≈ 2.34 µM)
[5]
  MIC: 0.125 µg/mL (≈ 0.293 µM)
Enterococcus faecalis
  MIC: > 16 µg/mL
Moraxella catarrhalis
  MIC: 0.125 µg/mL (≈ 0.293 µM)
Streptococcus pneumoniae
  MIC: 0.03 µg/mL (≈ 0.0703 µM)

## O=CN(O)C[C@@H](CC1CCCC1)C(=O)N1C[C@@H](F)C[C@H]1C(=O)Nc1ccc(F)c[n+]1[O-]
Staphylococcus aureus [1]
  MIC: 2 µg/mL (≈ 4.54 µM)
Staphylococcus aureus [2]
  MIC: 0.5 µg/mL (≈ 1.14 µM)
Staphylococcus aureus [3]
  MIC: 2 µg/mL (≈ 4.54 µM)
[4]
  MIC: 4 µg/mL (≈ 9.08 µM)
[5]
  MIC: 0.25 µg/mL (≈ 0.568 µM)
Enterococcus faecalis
  MIC: 8 µg/mL (≈ 18.2 µM)
Moraxella catarrhalis
  MIC: 0.25 µg/mL (≈ 0.568 µM)
Streptococcus pneumoniae
  MIC: 0.03 µg/mL (≈ 0.0681 µM)

## Cc1cnc(NC(=O)[C@@H]2C[C@H](C)CN2C(=O)[C@H](CC2CCCC2)CN(O)C=O)s1
Staphylococcus aureus [1]
  MIC: 1 µg/mL (≈ 2.37 µM)
Staphylococcus aureus [2]
  MIC: 0.5 µg/mL (≈ 1.18 µM)
Staphylococcus aureus [3]
  MIC: 1 µg/mL (≈ 2.37 µM)
[4]
  MIC: 2 µg/mL (≈ 4.73 µM)
[5]
  MIC: 0.25 µg/mL (≈ 0.592 µM)
Enterococcus faecalis
  MIC: 4 µg/mL (≈ 9.47 µM)
Moraxella catarrhalis
  MIC: 0.5 µg/mL (≈ 1.18 µM)
Streptococcus pneumoniae
  MIC: 0.03 µg/mL (≈ 0.071 µM)

## C[C@H]1C[C@@H](C(=O)Nc2ccc(F)c[n+]2[O-])N(C(=O)[C@H](CC2CCCC2)CN(O)C=O)C1
Staphylococcus aureus [1]
  MIC: 0.5 µg/mL (≈ 1.15 µM)
Staphylococcus aureus [2]
  MIC: 0.5 µg/mL (≈ 1.15 µM)
Staphylococcus aureus [3]
  MIC: 0.5 µg/mL (≈ 1.15 µM)
[4]
  MIC: 1 µg/mL (≈ 2.29 µM)
[5]
  MIC: 1 µg/mL (≈ 2.29 µM)
Enterococcus faecalis
  MIC: 2 µg/mL (≈ 4.58 µM)
Moraxella catarrhalis
  MIC: 0.5 µg/mL (≈ 1.15 µM)
Streptococcus pneumoniae
  MIC: 0.03 µg/mL (≈ 0.0687 µM)

## CCCC[C@H](CN(O)C=O)C(=O)N1[C@H](C(=O)Nc2ncc(C)s2)C[C@H]2CCCC[C@@H]21
Staphylococcus aureus [1]
  MIC: 8 µg/mL (≈ 18.3 µM)
Staphylococcus aureus [2]
  MIC: 8 µg/mL (≈ 18.3 µM)
Staphylococcus aureus [3]
  MIC: 8 µg/mL (≈ 18.3 µM)
[4]
  MIC: 16 µg/mL (≈ 36.6 µM)
[5]
  MIC: 0.5 µg/mL (≈ 1.15 µM)
Enterococcus faecalis
  MIC: > 16 µg/mL
Moraxella catarrhalis
  MIC: 0.03 µg/mL (≈ 0.0687 µM)
Streptococcus pneumoniae
  MIC: 0.03 µg/mL (≈ 0.0687 µM)

## CCCC[C@H](CN(O)C=O)C(=O)N1[C@H](C(=O)Nc2ccc(C)cn2)C[C@H]2CCCC[C@@H]21
Staphylococcus aureus [1]
  MIC: 8 µg/mL (≈ 18.6 µM)
Staphylococcus aureus [2]
  MIC: 8 µg/mL (≈ 18.6 µM)
Staphylococcus aureus [3]
  MIC: 4 µg/mL (≈ 9.29 µM)
[4]
  MIC: 16 µg/mL (≈ 37.2 µM)
[5]
  MIC: 0.5 µg/mL (≈ 1.16 µM)
Enterococcus faecalis
  MIC: > 16 µg/mL
Moraxella catarrhalis
  MIC: 0.03 µg/mL (≈ 0.0697 µM)
Streptococcus pneumoniae
  MIC: 0.03 µg/mL (≈ 0.0697 µM)

## Cc1cnc(NC(=O)[C@@H]2C[C@H]3CCCC[C@@H]3N2C(=O)[C@H](CC2CCCC2)CN(O)C=O)s1
Staphylococcus aureus [1]
  MIC: 4 µg/mL (≈ 8.65 µM)
Staphylococcus aureus [2]
  MIC: 4 µg/mL (≈ 8.65 µM)
Staphylococcus aureus [3]
  MIC: 4 µg/mL (≈ 8.65 µM)
[4]
  MIC: 8 µg/mL (≈ 17.3 µM)
[5]
  MIC: 0.5 µg/mL (≈ 1.08 µM)
Enterococcus faecalis
  MIC: > 16 µg/mL
Moraxella catarrhalis
  MIC: 0.5 µg/mL (≈ 1.08 µM)
Streptococcus pneumoniae
  MIC: 0.03 µg/mL (≈ 0.0648 µM)

## O=CN(O)C[C@@H](CC1CCCC1)C(=O)N1[C@H](C(=O)Nc2ccc(F)cn2)C[C@H]2CCCC[C@@H]21
Staphylococcus aureus [1]
  MIC: 4 µg/mL (≈ 8.69 µM)
Staphylococcus aureus [2]
  MIC: 4 µg/mL (≈ 8.69 µM)
Staphylococcus aureus [3]
  MIC: 4 µg/mL (≈ 8.69 µM)
[4]
  MIC: 4 µg/mL (≈ 8.69 µM)
[5]
  MIC: 0.25 µg/mL (≈ 0.543 µM)
Enterococcus faecalis
  MIC: > 16 µg/mL
Moraxella catarrhalis
  MIC: 0.03 µg/mL (≈ 0.0651 µM)
Streptococcus pneumoniae
  MIC: 0.03 µg/mL (≈ 0.0651 µM)

## Cc1ccc(NC(=O)[C@@H]2C[C@H]3CCCC[C@@H]3N2C(=O)[C@H](CC2CCCC2)CN(O)C=O)nc1
Staphylococcus aureus [1]
  MIC: 4 µg/mL (≈ 8.76 µM)
Staphylococcus aureus [2]
  MIC: 4 µg/mL (≈ 8.76 µM)
Staphylococcus aureus [3]
  MIC: 4 µg/mL (≈ 8.76 µM)
[4]
  MIC: 8 µg/mL (≈ 17.5 µM)
[5]
  MIC: 0.5 µg/mL (≈ 1.1 µM)
Enterococcus faecalis
  MIC: > 16 µg/mL
Moraxella catarrhalis
  MIC: 0.5 µg/mL (≈ 1.1 µM)
Streptococcus pneumoniae
  MIC: 0.03 µg/mL (≈ 0.0657 µM)

## O=C(O)c1cn(C2CC2)c2cc(N3CCNCC3)c(F)cc2c1=O [CIPROFLOXACIN]
Staphylococcus aureus [1]
  MIC: 0.5 µg/mL (≈ 1.51 µM)
Staphylococcus aureus [2]
  MIC: 0.5 µg/mL (≈ 1.51 µM)
Staphylococcus aureus [3]
  MIC: 1 µg/mL (≈ 3.02 µM)
[6]
  MIC: 0.25 µg/mL (≈ 0.754 µM)
Escherichia coli [7]
  MIC: < 0.0312 µg/mL
Escherichia coli [8]
  MIC: < 0.0312 µg/mL

## CC1(C)S[C@@H]2[C@H](NC(=O)Cc3ccccc3)C(=O)N2[C@H]1C(=O)O [PENICILLIN G]
Staphylococcus aureus [1]
  MIC: 0.0625 µg/mL (≈ 0.187 µM)
Staphylococcus aureus [2]
  MIC: 1 µg/mL (≈ 2.99 µM)
Staphylococcus aureus [3]
  MIC: 64 µg/mL (≈ 191 µM)
[6]
  MIC: 2 µg/mL (≈ 5.98 µM)
Escherichia coli [7]
  MIC: > 64 µg/mL
Escherichia coli [8]
  MIC: > 64 µg/mL
